The subject of one data set is rhinovirus A1B. The data set is described as follows: Antiviral activity against Human rhinovirus 1B infected in human HeLa cells after 3 days by plaque reduction assay. To be noted: for IC50: Rhinovirus A, 72 h. It is filed as functional, organism-based. The procedure, abridged:
(§1)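 HeLa monolayers infected with ATCC HRV 14 or 1B at about 100 plaques per well, 1 h adsorption at 33 °C. Inoculum removed, then plaque overlay with fourfold drug dilutions from the MNTC. Three days at 33 °C, neutral red (0.2 mg/mL, PBS pH 7.4) staining and plaque count, triplicate wells. IC50 from log dose vs % reduction relative to mock-treated control. Otherwise % inhibition at MNTC is reported.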

The subject of data set [1] is Enterovirus A71. The data set is described as follows: Antiviral activity against Human enterovirus 71 infected in human Hep2 cells at maximum non-cytotoxic concentration […] by plaque reduction assay. In kind it is functional, HEp-2.
Data set [2] in a line: Cytotoxicity against human HeLa cells assessed as maximum non-cytotoxic concentration after 3 days by XTT assay. It is filed as cell-based. The procedure, abridged: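 HeLa cells seeded at 2 × 10³ per well with twofold compound dilutions from the maximum soluble concentration, quadruplicate wells, 37 °C in 5% CO2 for 3 days until controls were confluent. XTT added (final 0.15 mg/mL) for 4 h, absorbance read at 492 nm with 690 nm reference. Morphology also scored microscopically. […] MNTC is the highest dose with no toxicity or growth reduction.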

Data set [3] relates to Enterovirus A71. Description: Antiviral activity against Human enterovirus 71 infected in human Hep2 cells after 2 days by plaque reduction assay. It is filed as functional, organism-based. To be noted: for IC50: Enterovirus A, HEp-2, 48 h; for Activity: HEp-2. The procedure, abridged:
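Inoculum removed, then plaque overlay with fourfold drug dilutions starting from the MNTC. Two days at 37 °C, neutral red (0.2 mg/mL in PBS pH 7.4) staining, plaques counted, triplicate wells. IC50 taken from log dose vs % plaque reduction.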

For data set [4], the system named is rhinovirus B14. Description: Antiviral activity against Human rhinovirus 14 infected in human HeLa cells after 3 days by plaque reduction assay. As to conditions: for IC50: Rhinovirus B, 72 h. It is filed as functional, organism-based. The procedure, abridged:
as §1

The nature of data set [5]: Cytotoxicity against human HeLa cells after 3 days by XTT assay. It is filed as cell-based. To be noted: read-out: TC50. The procedure, abridged: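 HeLa cells seeded at 2 × 10³ per well with twofold compound dilutions from the maximum soluble concentration, quadruplicate wells, 37 °C in 5% CO2 for 3 days until controls were confluent. Morphology also scored microscopically. MNTC is the highest dose with no toxicity or growth reduction.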

A short description of data set [6]: Therapeutic index, ratio of TC50 for human HeLa cells to IC50 for HRV 1B. It is filed as cell-based. To be noted: read-out: TI. The procedure, abridged: (§2)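 Therapeutic index calculated as TC50 for HeLa cells (XTT, 3 days) divided by IC50 for plaque reduction of HRV 14 or HRV 1B in HeLa cells.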
The test system of data set [7] is rhinovirus B14. Description: Antiviral activity against Human rhinovirus 14 infected in human HeLa cells at maximum non-cytotoxic concentration after 3 days by plaque reduction assay. In kind it is functional. The procedure, abridged: as §1
A short description of data set [8]: Cytotoxicity against human Hep2 cells assessed as maximum non-cytotoxic concentration after 3 days by XTT assay. In kind it is cell-based, HEp-2. The procedure, abridged: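 Hep-2 cells grown in high-glucose DMEM, seeded at 2 × 10³ per well with twofold dilutions from the maximum soluble concentration, quadruplicate wells, 3 days at 37 °C in 5% CO2. XTT (final 0.15 mg/mL) for 4 h, read at 492/690 nm, plus microscopic scoring. MNTC is the highest dose causing no toxic effect or growth reduction.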

A short description of data set [9]: Therapeutic index, ratio of TC50 for human HeLa cells to IC50 for HRV 14. It is filed as cell-based. To be noted: read-out: TI. The procedure, abridged: as §2

The structures appear in SMILES notation.

Turning to `O=c1c(/C=C/C=C/c2ccccc2)coc2ccc(Cl)cc12`, the Activity entry with rhinovirus A1B, with Enterovirus A71 [3] and in the data set with rhinovirus B14 [4] was “Dose-dependent effect” in each case. Besides, the half-maximal inhibitory concentration (IC50) is 1.6 µM with rhinovirus A1B, > 50 µM in the data set with Enterovirus A71 [3] and > 50 µM in the data set with rhinovirus B14 [4]. Moreover, the “inhibition (INH)” value in the data set on Enterovirus A71 [1] is 46.7%; in the data set on rhinovirus B14 [7] it was 48.3%. Besides, the MNTC at 72 h in data set [2] and in data set [8] was 50 µM throughout. Moreover, the CC50 at 72 h in [5] amounted to 100 µM. Moreover, the selectivity ratio in data set [6] came to 62.5.
On to `O=c1c(/C=C/c2ccccc2)coc2ccc(Cl)cc12`, for which the Activity entry in the data set with rhinovirus A1B, with Enterovirus A71 [3] and in the data set on rhinovirus B14 [4] was “Dose-dependent effect” each time. Further, the 50% inhibitory concentration (IC50) with rhinovirus A1B is 3.22 µM; in the data set on Enterovirus A71 [3] it was > 25 µM; with rhinovirus B14 [4], > 25 µM. Further, the “inhibition (INH)” value came to 37% with Enterovirus A71 [1] and 33.1% with rhinovirus B14 [7]. Moreover, the MNTC at 72 h in data set [2] and in data set [8] was 25 µM in each case. The CC50 at 72 h in data set [5] is 50 µM. The selectivity ratio in data set [6] came out at 15.5.
Regarding `Clc1ccc(/C=C/C2=Cc3cc(Cl)ccc3OC2)cc1`, the Activity result with rhinovirus A1B, with Enterovirus A71 [3] and in the data set with rhinovirus B14 [4] was “Dose-dependent effect” each time. The concentration for half-maximal inhibition (IC50) in the data set with rhinovirus A1B was 7.13 µM; in the data set with Enterovirus A71 [3] it was > 12.5 µM; in the data set with rhinovirus B14 [4], 8.28 µM. Also, the “inhibition (INH)” value in the data set with Enterovirus A71 [1] is 46.6%. Also, the MNTC at 72 h in data set [2] was 25 µM; in data set [8], 12.5 µM. Further, in [5], the CC50 at 72 h stood at 50 µM. Besides, the selectivity ratio came out at 7.01 in data set [6] and 6.04 in data set [9].
For `O=c1c(/C=C/C=C/c2ccc(Cl)cc2)coc2ccccc12`, the Activity entry in the data set with rhinovirus A1B, in the data set on Enterovirus A71 [3] and in the data set on rhinovirus B14 [4] was “Dose-dependent effect” throughout. The IC50 in the data set with rhinovirus A1B is 4.09 µM; in the data set with Enterovirus A71 [3] it was > 25 µM; in the data set with rhinovirus B14 [4], 4.07 µM. Moreover, the “inhibition (INH)” value in the data set with Enterovirus A71 [1] is recorded as 49.1%. The MNTC at 72 h in data set [2] and in data set [8] was 25 µM each time. Moreover, the CC50 at 72 h in data set [5] came out at 50 µM. Further, the selectivity ratio stood at 12.2 in data set [6] and 12.3 in data set [9].
As for `Clc1ccc(C2CCc3cc(Cl)ccc3O2)cc1` (configuration not stated), the MNTC at 72 h in [8] came out at 10 µM.
Take `Clc1ccc2c(c1)C=C(/C=C/C=C/c1ccccc1)CO2`: the Activity entry with rhinovirus A1B, in the data set on Enterovirus A71 [3] and in the data set with rhinovirus B14 [4] was “Dose-dependent effect” in each case. In addition, the half-maximal inhibitory concentration (IC50) is 6.27 µM in the data set with rhinovirus A1B, > 12.5 µM with Enterovirus A71 [3] and > 12.5 µM in the data set on rhinovirus B14 [4]. Moreover, the “inhibition (INH)” value is on record as 25.4% with Enterovirus A71 [1] and 37.2% in the data set with rhinovirus B14 [7]. Further, the MNTC at 72 h in data set [2] and in data set [8] was 12.5 µM each time. Further, in data set [5], the CC50 at 72 h turned out to be 25 µM. Besides, the selectivity ratio in [6] came to 3.99.
`Clc1ccc2c(c1)C=C(/C=C/c1ccccc1)CO2`: the Activity result in the data set on rhinovirus A1B, with Enterovirus A71 [3] and in the data set with rhinovirus B14 [4] was “Dose-dependent effect” each time. For the same compound, the concentration for half-maximal inhibition (IC50) with rhinovirus A1B was 11.2 µM; in the data set with Enterovirus A71 [3], > 50 µM; with rhinovirus B14 [4], 11.2 µM. Further, the “inhibition (INH)” value in the data set with Enterovirus A71 [1] stood at 30.8%. Besides, the MNTC at 72 h in data set [2] and in data set [8] was 50 µM each time. Besides, the CC50 at 72 h in data set [5] turned out to be 100 µM. Further, the selectivity ratio in data set [6] came to 8.93; in data set [9] it was 8.95.
In the case of `Clc1ccc(/C=C/C=C/C2=Cc3cc(Cl)ccc3OC2)cc1`, the Activity result in the data set on rhinovirus A1B, with Enterovirus A71 [3] and with rhinovirus B14 [4] was “Dose-dependent effect” throughout. In addition, the IC50 was 0.54 µM in the data set with rhinovirus A1B, > 6.25 µM in the data set on Enterovirus A71 [3] and > 6.25 µM in the data set with rhinovirus B14 [4]. In addition, the figures for the “inhibition (INH)” value in the data set with Enterovirus A71 [1] and in the data set with rhinovirus B14 [7] were 39.1% and 12.8%, respectively. Moreover, the MNTC at 72 h in data set [2] and in data set [8] was 6.25 µM in each case. Moreover, the CC50 at 72 h in data set [5] came out at 12.5 µM. Further, the selectivity ratio in [6] worked out at 23.1.
For the compound `O=c1c(/C=C/C=C/c2ccccc2)coc2ccccc12`, the Activity entry in the data set with rhinovirus A1B, in the data set with Enterovirus A71 [3] and in the data set with rhinovirus B14 [4] was “Dose-dependent effect” in each case. In addition, the IC50 is 5.27 µM with rhinovirus A1B, > 25 µM in the data set on Enterovirus A71 [3] and 15 µM in the data set on rhinovirus B14 [4]. Moreover, the “inhibition (INH)” value with Enterovirus A71 [1] is 39.8%. In addition, the MNTC at 72 h in data set [2] and in [8] was 25 µM each time. In addition, the CC50 at 72 h in data set [5] amounted to 50 µM. The figures for the selectivity ratio in data set [6] and in data set [9] were 9.49 and 3.33, respectively.
Take `Clc1ccc(/C=C/C=C/C2=Cc3ccccc3OC2)cc1`: the Activity entry in the data set on rhinovirus A1B, with Enterovirus A71 [3] and with rhinovirus B14 [4] was “Dose-dependent effect” throughout. Also, the half-maximal inhibitory concentration (IC50) is 3.1 µM in the data set on rhinovirus A1B, > 3.12 µM in the data set with Enterovirus A71 [3] and > 3.12 µM in the data set on rhinovirus B14 [4]. Moreover, the results for the “inhibition (INH)” value with Enterovirus A71 [1] and with rhinovirus B14 [7] were 32.9% and 30.4%, respectively. The MNTC at 72 h in [2] and in [8] was 3.12 µM throughout. In addition, in [5], the CC50 at 72 h came to 6.25 µM. Besides, the selectivity ratio in data set [6] is 2.
For `C1=C(/C=C/C=C/c2ccccc2)COc2ccccc21`, the Activity result in the data set with rhinovirus A1B, in the data set on Enterovirus A71 [3] and in the data set on rhinovirus B14 [4] was “Dose-dependent effect” in each case. Further, the half-maximal inhibitory concentration (IC50) in the data set on rhinovirus A1B is 30.8 µM; in the data set on Enterovirus A71 [3] it was > 50 µM; in the data set with rhinovirus B14 [4], 50 µM. Further, the “inhibition (INH)” value in the data set on Enterovirus A71 [1] was 29.5%. In addition, the MNTC at 72 h in data set [2] and in data set [8] was 50 µM throughout. The CC50 at 72 h in data set [5] was 100 µM. For the same compound, the selectivity ratio in data set [6] was determined as 3.24; in data set [9], 2.
With `O=c1c(/C=C/c2ccc(Cl)cc2)coc2ccccc12`, the Activity result in the data set on rhinovirus A1B, in the data set on Enterovirus A71 [3] and in the data set with rhinovirus B14 [4] was “Dose-dependent effect” throughout. In addition, the IC50 was 4.54 µM in the data set with rhinovirus A1B, > 25 µM in the data set with Enterovirus A71 [3] and 5.52 µM in the data set with rhinovirus B14 [4]. Moreover, the “inhibition (INH)” value in the data set with Enterovirus A71 [1] is reported as 21.6%. The MNTC at 72 h in data set [2] and in data set [8] was 25 µM in each case. The CC50 at 72 h in data set [5] was determined as 50 µM. The selectivity ratio in data set [6] turned out to be 11; in data set [9], 9.06.
As for `O=c1c(/C=C/c2ccccc2)coc2ccccc12`, the Activity result with rhinovirus A1B, in the data set on Enterovirus A71 [3] and with rhinovirus B14 [4] was “Dose-dependent effect” each time. Moreover, the IC50 is 3.12 µM with rhinovirus A1B, > 50 µM with Enterovirus A71 [3] and 4.36 µM with rhinovirus B14 [4]. Further, in the data set on Enterovirus A71 [1], the “inhibition (INH)” value is 34.6%. Further, the MNTC at 72 h in data set [2] is > 200 µM; in [8], 50 µM. In addition, the CC50 at 72 h in data set [5] is > 200 µM. Moreover, the figures for the selectivity ratio in data set [6] and in [9] were > 64.2 and > 45.9, respectively.
On to `Clc1ccc(/C=C/C2=Cc3ccccc3OC2)cc1`, for which the Activity entry in the data set on rhinovirus A1B, with Enterovirus A71 [3] and in the data set on rhinovirus B14 [4] was “Dose-dependent effect” throughout. Besides, the IC50 with rhinovirus A1B was 0.4 µM; in the data set with Enterovirus A71 [3] it was > 50 µM; in the data set with rhinovirus B14 [4] it was 18.4 µM. In addition, in the data set with Enterovirus A71 [1], the “inhibition (INH)” value is listed as 49.7%. Also, the MNTC at 72 h in data set [2] and in data set [8] was 50 µM each time. In addition, the CC50 at 72 h in data set [5] amounted to 100 µM. Moreover, the selectivity ratio in [6] worked out at 250; in [9] it was 5.44.

The values are drawn from ChEMBL document CHEMBL1240484, “New 4H-chromen-4-one and 2H-chromene derivatives as anti-picornavirus capsid-binders” (Bioorg Med Chem, 2010).
